From ChEMBL document CHEMBL1157328, “Linear sesquiterpene lactones from Anthemis auriculata and their antibacterial activity” (2006)
Values after ≈ are worked out from the molar mass of the structure shown.

What was measured:
[1] = system: Escherichia coli; experiment: Antibacterial activity against Escherichia coli ATCC 35218 after 48 hrs by serial dilution technique; format: functional; details: ATCC 35218, 48 h
Procedure, shortened: (§1)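 Broth microdilution MIC in 96-well plates. Compounds dissolved at 10 mg/mL in DMSO, diluted in nutrient medium to 1000 μg/mL, tested at final […] in serial dilution. Bacteria grown overnight at 37 °C in TSB (~10^9 cells/mL), adjusted with sterile saline to ~1.0×10^5 per well. Plates incubated 48 h at 37 °C.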

[2] = system: Agrobacterium tumefaciens; experiment: Antibacterial activity against Agrobacterium tumefaciens A281 after 48 hrs by serial dilution technique; format: functional; details: A281, 48 h; procedure, shortened: as §1
[3] = system: Pseudomonas tolaasii; experiment: Antibacterial activity against Pseudomonas tolaasii after 48 hrs by serial dilution technique; format: functional; procedure, shortened: as §1
[4] = system: Salmonella enteritidis; experiment: Antibacterial activity against Salmonella enteritidis ATCC 13076 after 48 hrs by serial dilution technique; format: functional, Salmonella enterica subsp. enterica serovar Enteritidis; details: Salmonella enterica, ATCC 13076, 48 h; procedure, shortened: as §1
[5] = system: Staphylococcus aureus; experiment: Antibacterial activity against Staphylococcus aureus ATCC 6538 after 48 hrs by serial dilution technique; format: functional; details: ATCC 6538, 48 h; procedure, shortened: as §1
[6] = system: Micrococcus luteus; experiment: Antibacterial activity against Micrococcus luteus isolate after 48 hrs by serial dilution technique; format: functional; procedure, shortened: as §1
[7] = system: Micrococcus luteus; experiment: Antibacterial activity against Sarcina lutea ATCC 9341 after 48 hrs by serial dilution technique; format: functional; details: ATCC 9341, 48 h; procedure, shortened: as §1
[8] = system: Bacillus cereus; experiment: Antibacterial activity against Bacillus cereus isolate after 48 hrs by serial dilution technique; format: functional; procedure, shortened: as §1
[9] = system: Candida albicans; experiment: Antifungal activity against Candida albicans isolate after 72 hrs by serial dilution technique; format: functional
Procedure, shortened: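 Candida albicans clinical isolate kept on Sabouraud agar at +4 °C, subcultured monthly. Compounds dissolved at 10 mg/mL in DMSO, diluted in medium to 1000 μg/mL, tested at final […] by serial microdilution in 96-well plates. Inoculum adjusted with saline to ~1.0×10^5 per well. Incubated 72 h at 28 °C. MIC recorded.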

[10] = system: Proteus mirabilis; experiment: Antibacterial activity against Proteus mirabilis isolate after 48 hrs by serial dilution technique; format: functional; procedure, shortened: as §1
[11] = system: Pseudomonas aeruginosa; experiment: Antibacterial activity against Pseudomonas aeruginosa isolate after 48 hrs by serial dilution technique; format: functional; procedure, shortened: as §1

MIC [1]	MIC [2]	MIC [3]	MIC [4]	MIC [5]	MIC [6]	MIC [7]	MIC [8]	MIC [9]	MIC [10]	MIC [11]	Compound
275 µM (≈ 50 µg/mL)	275 µM (≈ 50 µg/mL)	275 µM (≈ 50 µg/mL)	275 µM (≈ 50 µg/mL)	137 µM (≈ 25 µg/mL)	137 µM (≈ 25 µg/mL)	137 µM (≈ 25 µg/mL)	137 µM (≈ 25 µg/mL)	275 µM (≈ 50 µg/mL)			COC(=O)c1ccc(O)c(OC)c1 [METHYL VANILLATE]
117 µM (≈ 50.1 µg/mL)	29.3 µM (≈ 12.5 µg/mL)	117 µM (≈ 50.1 µg/mL)	117 µM (≈ 50.1 µg/mL)	29.3 µM (≈ 12.5 µg/mL)	58.7 µM (≈ 25 µg/mL)	14.7 µM (≈ 6.27 µg/mL)	58.7 µM (≈ 25 µg/mL)	117 µM (≈ 50.1 µg/mL)	117 µM (≈ 50.1 µg/mL)	117 µM (≈ 50.1 µg/mL)	C=C1CC[C@]2(C)CC[C@]3(C)[C@H](CC[C@@H]4[C@@]5(C)CC[C@H](O)C(C)(C)[C@@H]5CC[C@]43C)[C@@H]2[C@@H]1C
101 µM (≈ 25.1 µg/mL)	101 µM (≈ 25.1 µg/mL)	202 µM (≈ 50.2 µg/mL)	202 µM (≈ 50.2 µg/mL)	101 µM (≈ 25.1 µg/mL)	101 µM (≈ 25.1 µg/mL)	51 µM (≈ 12.7 µg/mL)	51 µM (≈ 12.7 µg/mL)	101 µM (≈ 25.1 µg/mL)	202 µM (≈ 50.2 µg/mL)	202 µM (≈ 50.2 µg/mL)	C=C1C(=O)OCC1C/C=C(\C)CC(=O)C=C(C)C (stereo not drawn) [ANTHECOTULIDE]
189 µM (≈ 50 µg/mL)	94.7 µM (≈ 25 µg/mL)	189 µM (≈ 50 µg/mL)	189 µM (≈ 50 µg/mL)	47 µM (≈ 12.4 µg/mL)	94.7 µM (≈ 25 µg/mL)	47 µM (≈ 12.4 µg/mL)	94.7 µM (≈ 25 µg/mL)	189 µM (≈ 50 µg/mL)	189 µM (≈ 50 µg/mL)	189 µM (≈ 50 µg/mL)	C=C1C(=O)OC[C@H]1[C@@H](O)/C=C(\C)CC(=O)C=C(C)C
81.7 µM (≈ 25 µg/mL)	81.7 µM (≈ 25 µg/mL)	163 µM (≈ 50.1 µg/mL)	163 µM (≈ 50.1 µg/mL)	81.7 µM (≈ 25 µg/mL)	81.7 µM (≈ 25 µg/mL)	40.8 µM (≈ 12.5 µg/mL)	81.7 µM (≈ 25 µg/mL)	81.7 µM (≈ 25 µg/mL)	163 µM (≈ 50.1 µg/mL)	163 µM (≈ 50.1 µg/mL)	C=C1C(=O)OC[C@H]1[C@H](/C=C(\C)CC(=O)C=C(C)C)OC(C)=O
68.6 µM (≈ 39.9 µg/mL)	68.6 µM (≈ 39.9 µg/mL)	137 µM (≈ 79.8 µg/mL)	137 µM (≈ 79.8 µg/mL)	34.3 µM (≈ 19.9 µg/mL)	34.3 µM (≈ 19.9 µg/mL)	34.3 µM (≈ 19.9 µg/mL)	34.3 µM (≈ 19.9 µg/mL)		137 µM (≈ 79.8 µg/mL)		CN[C@@H]1[C@H](O[C@H]2[C@H](O[C@H]3[C@H](O)[C@@H](O)[C@H](N=C(N)N)[C@@H](O)[C@@H]3N=C(N)N)O[C@@H](C)[C@]2(O)C=O)O[C@@H](CO)[C@H](O)[C@H]1O [STREPTOMYCIN]

Compound	MIC [1]	MIC [2]	MIC [3]	MIC [4]	MIC [5]	MIC [6]	MIC [7]	MIC [8]	MIC [9]	MIC [10]	MIC [11]
c1ccc(-c2ccc(C(c3ccccc3)n3ccnc3)cc2)cc1 (stereo not drawn) [BIFONAZOLE]									644 µM (≈ 200 µg/mL)		
